Measurements published in ChEMBL document CHEMBL4765350, “Receptor-interacting protein kinase 2 (RIPK2) and nucleotide-binding oligomerization domain (NOD) cell signaling inhibitors based on a 3,5-diphenyl-2-aminopyridine scaffold” (Eur J Med Chem, 2020).
Active and inactive are the calls of the source. The rule behind the calls is not given here.

system: not listed separately; test: Permeability of the compound by PAMPA; format: ADME; conditions: not given

Row | SMILES | permeability
1 | CCCS(=O)(=O)Nc1cc(-c2cc(-c3ccc(N4CCNCC4)cc3)cnc2N)cc(F)c1OC | 2.9 10^-6 cm/s

system: not listed separately; test: Aqueous solubility of compound in PBS buffer at pH 7.4; format: physicochemical; conditions: not given
In short: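 Solubility measured in PBS buffer at pH 7.4.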

Row | SMILES | solubility
2 | CCCS(=O)(=O)Nc1cc(-c2cc(-c3ccc(N4CCNCC4)cc3)cnc2N)cc(F)c1OC | >= 100 uM

molecular target: T1, Activin receptor type-1 (Homo sapiens) (UniProt Q04771); test: Inhibition of human ALK2 using casein as substrate at 10 uM in presence of 10 uM [gamma33P] ATP by kinase assay; conditions: not given
T1 sequence (whole entry): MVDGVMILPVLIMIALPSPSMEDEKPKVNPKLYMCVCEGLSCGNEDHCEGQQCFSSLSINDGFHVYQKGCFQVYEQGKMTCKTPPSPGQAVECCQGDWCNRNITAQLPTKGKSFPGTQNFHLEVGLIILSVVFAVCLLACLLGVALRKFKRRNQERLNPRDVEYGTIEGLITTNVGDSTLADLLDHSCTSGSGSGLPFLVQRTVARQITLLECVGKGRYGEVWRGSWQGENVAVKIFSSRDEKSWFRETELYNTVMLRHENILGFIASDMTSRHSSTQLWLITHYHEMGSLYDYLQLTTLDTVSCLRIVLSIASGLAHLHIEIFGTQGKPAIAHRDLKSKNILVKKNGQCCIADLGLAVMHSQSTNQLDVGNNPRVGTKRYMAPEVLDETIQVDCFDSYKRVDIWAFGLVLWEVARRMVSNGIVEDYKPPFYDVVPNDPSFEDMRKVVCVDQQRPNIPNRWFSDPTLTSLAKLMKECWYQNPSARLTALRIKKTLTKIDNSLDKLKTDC

Row | SMILES | inhibition
3 | CCCS(=O)(=O)Nc1cc(-c2cc(-c3ccc(S(C)(=O)=O)cc3)cnc2N)ccc1OC | inactive
4 | CCCS(=O)(=O)Nc1cc(-c2cc(-c3cccc(S(C)(=O)=O)c3)cnc2N)ccc1OC | inactive
5 | CCCS(=O)(=O)N1CCOc2ccc(-c3cc(-c4ccc(N5CCNCC5)cc4)cnc3N)cc21 | inactive
6 | CCCS(=O)(=O)Nc1ccc(-c2cc(-c3ccc(N4CCNCC4)cc3)cnc2C)cc1OC | inactive
7 | CCCS(=O)(=O)Nc1cc(-c2cc(-c3ccccc3S(C)(=O)=O)cnc2N)ccc1OC | inactive
8 | CCCS(=O)(=O)Nc1cc(-c2cc(-c3ccc(N4CCNCC4)cc3)cnc2N)cc2c1OCCO2 | inactive
9 | CCCS(=O)(=O)N1CCc2ccc(-c3cc(-c4ccc(N5CCNCC5)cc4)cnc3N)cc21 | inactive
10 | CCCS(=O)(=O)Nc1cc(-c2cc(-c3ccc(N4CCNCC4)cc3)cnc2C)cc(F)c1OC | inactive
11 | CC(C)Oc1cc(NS(=O)(=O)C(C)C)cc(-c2cc(-c3ccc(N4CCNCC4)cc3)cnc2N)c1 | inactive
12 | CCCS(=O)(=O)Nc1cc(-c2cc(-c3ccc(N4CCNCC4)cc3)cnc2N)cc(OCC)c1OC | inactive

system: not listed separately; test: AUC in C57BL/6 mouse at 10 mg/kg, ip by LC-MS/MS analysis; format: ADME, organism-based; design: dose 10 mg/kg; conditions: in vivo
In short: (§1)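 Single 10 mg/kg intraperitoneal dose formulated in 6% Captisol in water, given to 8-week-old female C57BL/6 mice, n = 5 mice per group; plasma concentrations followed over time to derive PK parameters.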

Row | SMILES | AUC
13 | CCCS(=O)(=O)Nc1cc(-c2cc(-c3ccc(N4CCNCC4)cc3)cnc2N)cc(F)c1OC | 2920 ng·h/mL

molecular target: T2, Receptor-interacting serine/threonine-protein kinase 2 (Homo sapiens, UniProt O43353); test: Inhibition of recombinant human RIPK2 at 10 uM incubated for 2 hr by ADP-Glo assay; conditions: not given
T2 sequence (O43353 whole entry): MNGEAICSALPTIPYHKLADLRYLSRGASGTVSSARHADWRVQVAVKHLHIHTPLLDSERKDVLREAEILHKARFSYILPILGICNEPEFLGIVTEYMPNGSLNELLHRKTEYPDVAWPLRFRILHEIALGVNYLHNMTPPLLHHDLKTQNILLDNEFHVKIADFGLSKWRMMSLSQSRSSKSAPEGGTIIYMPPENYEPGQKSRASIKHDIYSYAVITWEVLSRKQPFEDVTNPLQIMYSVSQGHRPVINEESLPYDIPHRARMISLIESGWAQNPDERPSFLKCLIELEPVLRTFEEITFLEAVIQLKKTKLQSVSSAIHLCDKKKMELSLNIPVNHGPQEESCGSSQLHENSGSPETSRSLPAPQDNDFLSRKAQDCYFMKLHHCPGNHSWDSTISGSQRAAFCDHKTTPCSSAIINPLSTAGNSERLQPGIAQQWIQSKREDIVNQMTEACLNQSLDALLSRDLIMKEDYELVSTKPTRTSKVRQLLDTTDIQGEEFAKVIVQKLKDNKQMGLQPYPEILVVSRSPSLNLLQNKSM

Row | SMILES | inhibition
14 | CCCS(=O)(=O)Nc1ccc(-c2cc(-c3ccc(N4CCNCC4)cc3)cnc2C)cc1OC | inactive
15 | CCCS(=O)(=O)Nc1cc(-c2cc(-c3ccccc3S(C)(=O)=O)cnc2N)ccc1OC | inactive
16 | CCCS(=O)(=O)Nc1cc(-c2cc(-c3ccc(N4CCNCC4)cc3)cnc2N)cc(OC)c1C | inactive
17 | CCCS(=O)(=O)Nc1cc(-c2cc(-c3ccc(N4CCNCC4)cc3)cnc2N)cc(OCC)c1OC | inactive

molecular target: Nucleotide-binding oligomerization domain-containing protein 2 (Homo sapiens) (UniProt Q9HC29); test: Inhibition of human NOD2 expressed in HEK293 cells coexpressing NFkappaB-SEAP reporter at 10 uM measured after 7 to 9 hrs by HEKBIue reporter assay; format: cell-based; conditions: time 7-9 hrs
Sequence (Q9HC29 whole entry, the tested form may be a part): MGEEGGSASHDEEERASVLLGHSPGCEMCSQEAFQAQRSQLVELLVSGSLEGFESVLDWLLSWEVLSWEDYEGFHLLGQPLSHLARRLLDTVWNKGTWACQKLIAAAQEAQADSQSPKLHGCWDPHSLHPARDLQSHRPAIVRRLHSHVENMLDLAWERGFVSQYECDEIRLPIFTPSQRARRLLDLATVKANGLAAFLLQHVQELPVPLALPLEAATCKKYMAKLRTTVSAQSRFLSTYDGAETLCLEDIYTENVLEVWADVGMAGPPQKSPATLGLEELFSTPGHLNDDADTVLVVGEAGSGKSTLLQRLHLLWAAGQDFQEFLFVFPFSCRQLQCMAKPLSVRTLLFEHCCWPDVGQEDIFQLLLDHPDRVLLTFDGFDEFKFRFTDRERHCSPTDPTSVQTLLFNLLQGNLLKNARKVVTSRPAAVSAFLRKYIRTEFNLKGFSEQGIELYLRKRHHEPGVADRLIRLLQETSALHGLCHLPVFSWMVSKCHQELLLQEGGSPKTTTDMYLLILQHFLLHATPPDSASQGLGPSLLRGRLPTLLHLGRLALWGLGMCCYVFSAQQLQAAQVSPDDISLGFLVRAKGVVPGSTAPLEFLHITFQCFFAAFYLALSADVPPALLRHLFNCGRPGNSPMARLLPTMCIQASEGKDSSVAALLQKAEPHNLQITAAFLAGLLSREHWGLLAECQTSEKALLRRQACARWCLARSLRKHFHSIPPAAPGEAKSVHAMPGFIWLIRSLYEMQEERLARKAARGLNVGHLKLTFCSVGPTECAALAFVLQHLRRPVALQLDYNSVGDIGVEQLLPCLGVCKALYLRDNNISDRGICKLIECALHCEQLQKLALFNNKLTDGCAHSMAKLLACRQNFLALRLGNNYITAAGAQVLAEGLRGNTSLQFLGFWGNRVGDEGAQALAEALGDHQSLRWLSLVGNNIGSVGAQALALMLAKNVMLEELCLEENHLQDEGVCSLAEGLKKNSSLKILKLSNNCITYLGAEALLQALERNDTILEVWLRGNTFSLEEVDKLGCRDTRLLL

Row | SMILES | inhibition
18 | CCCS(=O)(=O)Nc1cc(-c2cc(-c3ccc(S(C)(=O)=O)cc3)cnc2N)ccc1OC | inactive
19 | COc1cc(-c2cc(-c3ccc(N4CCNCC4)cc3)cnc2C)cc(OC)c1OC | inactive
20 | CCCS(=O)(=O)Nc1cc(-c2cc(-c3ccccc3S(C)(=O)=O)cnc2N)ccc1OC | inactive
21 | CCCS(=O)(=O)Nc1cc(-c2cc(-c3ccc(N4CCNCC4)cc3)cnc2N)cc(OCC)c1OC | inactive

molecular target: T3, Activin receptor type-1 (Homo sapiens, UniProt Q04771); test: Inhibition of human ALK2 using casein as substrate in presence of 10 uM [gamma33P] ATP by kinase assay; conditions: not given
T3 sequence (Q04771 whole entry): T1 sequence (whole entry)

Row | SMILES | IC50
22 | CCOc1cc(NS(=O)(=O)C(C)C)cc(-c2cc(-c3ccc(N4CCNCC4)cc3)cnc2N)c1 | 299 nM
23 | COc1cc(NS(=O)(=O)C(C)C)cc(-c2cc(-c3ccc(N4CCNCC4)cc3)cnc2C)c1 | 239 nM
24 | CCCS(=O)(=O)Nc1cc(-c2cc(-c3ccc(N4CCNCC4)cc3)cnc2N)cc(Cl)c1OC | 202 nM
25 | CCCS(=O)(=O)Nc1cc(-c2cc(-c3ccc(N4CCNCC4)cc3)cnc2N)ccc1O | 387 nM
26 | COc1cc(NS(=O)(=O)c2ccccc2)cc(-c2cc(-c3ccc(N4CCNCC4)cc3)cnc2N)c1 | 5 nM
27 | COc1cc(NS(=O)(=O)C(C)C)cc(-c2cc(-c3ccc(N4CCNCC4)cc3)cnc2N)c1 | 11 nM
28 | CCCS(=O)(=O)Nc1cc(-c2cc(-c3ccc(N4CCNCC4)cc3)cnc2N)cc(F)c1OC | 348 nM
29 | CCS(=O)(=O)Nc1cc(OC)cc(-c2cc(-c3ccc(N4CCNCC4)cc3)cnc2C)c1 | 86 nM
30 | COc1cc(-c2cc(-c3ccc(N4CCNCC4)cc3)cnc2N)cc(F)c1OC | 29 nM
31 | CCCS(=O)(=O)Nc1cc(-c2cc(-c3cccc(N4CCNCC4)c3)cnc2N)cc(F)c1OC | 522 nM
32 | CCCS(=O)(=O)Nc1cc(-c2cc(-c3ccc(N4CCNCC4)cc3)cnc2N)cc(C)c1OC | 395 nM
33 | CCCS(=O)(=O)Nc1cc(OC)cc(-c2cc(-c3ccc(N4CCNCC4)cc3)cnc2N)c1 | 9 nM
34 | COc1cc(NS(C)(=O)=O)cc(-c2cc(-c3ccc(N4CCNCC4)cc3)cnc2C)c1 | 31 nM
35 | CCCS(=O)(=O)Nc1cc(-c2cc(-c3ccc(N4CCNCC4)cc3)cnc2N)ccc1C | 2120 nM
36 | CCCS(=O)(=O)NCc1cc(-c2cc(-c3ccc(N4CCNCC4)cc3)cnc2N)ccc1OC | 145 nM
37 | COc1cc(NS(C)(=O)=O)cc(-c2cc(-c3ccc(N4CCNCC4)cc3)cnc2N)c1 | 5 nM
38 | CCCS(=O)(=O)Nc1cc(-c2cc(-c3ccc(N4CCNCC4)cc3)cnc2N)cc(OC)c1OC | 57 nM
39 | CCCS(=O)(=O)Nc1cc(-c2cc(-c3ccc(N4CCNCC4)cc3)cnc2N)cc(OC)c1C | 355 nM
40 | CCCS(=O)(=O)Nc1cc(-c2cc(-c3ccc(N4CCNCC4)cc3)cnc2N)ccc1OC | 3540 nM
41 | CCCS(=O)(=O)Nc1cc(OC)cc(-c2cc(-c3ccc(N4CCNCC4)cc3)cnc2C)c1 | 108 nM

system: not listed separately; test: Clearance in C57BL/6 mouse at 10 mg/kg, ip by LC-MS/MS analysis; format: ADME, organism-based; conditions: in vivo; in short: as §1

Row | SMILES | CL/F
42 | CCCS(=O)(=O)Nc1cc(-c2cc(-c3ccc(N4CCNCC4)cc3)cnc2N)cc(F)c1OC | 59.7 mL/min/kg

system: not listed separately; test: Stability in mouse liver microsomes assessed as intrinsic clearance; format: ADME, Microsome; conditions: not given

Row | SMILES | CLint
43 | CCCS(=O)(=O)Nc1cc(-c2cc(-c3ccc(N4CCNCC4)cc3)cnc2N)cc(F)c1OC | 27 µL/min/mg

molecular target: T2, Receptor-interacting serine/threonine-protein kinase 2; test: Inhibition of recombinant human RIPK2 incubated for 2 hr by ADP-Glo assay; conditions: not given
In short: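 IC50 values reported as the mean of two or three determinations ± standard deviation.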

Row | SMILES | IC50
44 | CCOc1cc(NS(=O)(=O)C(C)C)cc(-c2cc(-c3ccc(N4CCNCC4)cc3)cnc2N)c1 | 21 nM
45 | COc1cc(NS(=O)(=O)C(C)C)cc(-c2cc(-c3ccc(N4CCNCC4)cc3)cnc2C)c1 | 76 nM
46 | CCCS(=O)(=O)Nc1cc(-c2cc(-c3ccc(S(C)(=O)=O)cc3)cnc2N)ccc1OC | 264 nM
47 | CCCS(=O)(=O)Nc1cc(-c2cc(-c3ccc(N4CCNCC4)cc3)cnc2N)cc(Cl)c1OC | 21 nM
48 | CCCS(=O)(=O)Nc1cc(-c2cc(-c3cccc(S(C)(=O)=O)c3)cnc2N)ccc1OC | 103 nM
49 | COc1cc(NS(=O)(=O)c2ccccc2)cc(-c2cc(-c3ccc(N4CCNCC4)cc3)cnc2N)c1 | 23 nM
50 | COc1cc(NS(=O)(=O)C(C)C)cc(-c2cc(-c3ccc(N4CCNCC4)cc3)cnc2N)c1 | 13 nM
51 | CCCS(=O)(=O)N1CCOc2ccc(-c3cc(-c4ccc(N5CCNCC5)cc4)cnc3N)cc21 | 78 nM
52 | CCCS(=O)(=O)Nc1cc(-c2cc(-c3ccc(N4CCNCC4)cc3)cnc2N)cc(F)c1OC | 16 nM
53 | CCS(=O)(=O)Nc1cc(OC)cc(-c2cc(-c3ccc(N4CCNCC4)cc3)cnc2C)c1 | 127 nM
54 | CCCS(=O)(=O)Nc1cc(-c2cc(-c3cccc(N4CCNCC4)c3)cnc2N)cc(F)c1OC | 11 nM
55 | CCCS(=O)(=O)Nc1cc(-c2cc(-c3ccc(N4CCNCC4)cc3)cnc2N)cc(C)c1OC | 41 nM
56 | CCCS(=O)(=O)Nc1cc(OC)cc(-c2cc(-c3ccc(N4CCNCC4)cc3)cnc2N)c1 | 14 nM
57 | COc1cc(-c2cc(-c3ccc(N4CCNCC4)cc3)cnc2C)cc(OC)c1OC | 100 nM
58 | COc1cc(NS(C)(=O)=O)cc(-c2cc(-c3ccc(N4CCNCC4)cc3)cnc2C)c1 | 296 nM
59 | CCCS(=O)(=O)Nc1cc(-c2cc(-c3ccc(N4CCNCC4)cc3)cnc2N)cc2c1OCCO2 | 520 nM
60 | CCCS(=O)(=O)Nc1cc(-c2cc(-c3ccc(N4CCNCC4)cc3)cnc2N)ccc1C | 102 nM
61 | CCCS(=O)(=O)NCc1cc(-c2cc(-c3ccc(N4CCNCC4)cc3)cnc2N)ccc1OC | 99 nM
62 | COc1cc(NS(C)(=O)=O)cc(-c2cc(-c3ccc(N4CCNCC4)cc3)cnc2N)c1 | 51 nM
63 | CCCS(=O)(=O)N1CCc2ccc(-c3cc(-c4ccc(N5CCNCC5)cc4)cnc3N)cc21 | 185 nM
64 | CCCS(=O)(=O)Nc1cc(-c2cc(-c3ccc(N4CCNCC4)cc3)cnc2N)ccc1OC | 32 nM
65 | CCCS(=O)(=O)Nc1cc(-c2cncc(-c3ccc(N4CCNCC4)cc3)c2)cc(F)c1OC | 27 nM
66 | CCCS(=O)(=O)Nc1cc(OC)cc(-c2cc(-c3ccc(N4CCNCC4)cc3)cnc2C)c1 | 164 nM
67 | CC(C)Oc1cc(NS(=O)(=O)C(C)C)cc(-c2cc(-c3ccc(N4CCNCC4)cc3)cnc2N)c1 | 18 nM

system: not listed separately; test: Stability in mouse liver microsomes assessed as half life; format: ADME, Microsome; conditions: not given

Row | SMILES | t1/2
68 | CCCS(=O)(=O)Nc1cc(-c2cc(-c3ccc(N4CCNCC4)cc3)cnc2N)cc(F)c1OC | 25.6 min
